Experimental findings from ChEMBL document CHEMBL5252546, “Salutaxel, a Conjugate of Docetaxel and a Muramyl Dipeptide (MDP) Analogue, Acts as Multifunctional Prodrug That Inhibits Tumor Growth and Metastasis” (J Med Chem, 2018) are described below.

For data set [1], the system named is 4T1. Kind of data set: Antitumor activity against mouse 4T1 cells xenografted with BALB/c mouse assessed as decrease in lung metastasis at 4 mg/kg,iv administrated once per week for 4 weeks. Type of data set: functional, organism-based.
In data set [2] the test system is 4T1. Kind of data set: Antitumor activity against mouse 4T1 cells xenografted with BALB/c mouse assessed as decrease in tumor weight at 4 mg/kg,iv administrated once per week for 4 weeks. Type of data set: functional, organism-based.
A short description of data set [3]: Toxicity in BALB/c mouse xenografted with mouse 4T1 cells assessed as decrease in body weight at 4 mg/kg,iv administrated with docetaxel combination once per week for 4 weeks. It counts as organism-based. Particulars: in vivo, 672 h. In a few lines:
(§1)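 4T1 mammary fat-pad model in BALB/c mice. Doxorubicin (4 mg/kg) was given alone or co-administered with the conjugate or its parent taxane, with iv saline vehicle. Readouts were body weight, tumour volume, tumour weight, lung metastatic nodules and lung metastasis score. Mean ± SEM, n = 10; ANOVA and Student's t test.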

The nature of data set [4]: Toxicity in BALB/c mouse xenografted with mouse 4T1 cells assessed as decrease in body weight at 4 mg/kg,iv administrated combination with compound 3 once per week for 4 weeks. Particulars: in vivo, 672 h. It counts as organism-based. In a few lines: as §1
Data set [5] can be described thus: Toxicity in BALB/c mouse xenografted with mouse 4T1 cells assessed as decrease in body weight at 4 mg/kg,iv administrated once per week for 4 weeks. Type of data set: organism-based. Particulars: in vivo, 672 h.
Data set [6] concerns 4T1. The data set is described as follows: Antitumor activity against mouse 4T1 cells implanted in BALB/c mouse assessed as decrease in lung metastasis at 5 to 20 mg/kg,iv administrated once per week for 4 weeks by H and E staining based assay. Particulars: dose 5-20 mg/kg. Type of data set: functional, organism-based.
The subject of data set [7] is 4T1. The data set is described as follows: Antitumor activity against mouse 4T1 cells implanted in BALB/c mouse assessed as decrease in lung injury at 5 to 20 mg/kg,iv administrated once per week for 4 weeks by H and E staining based assay. Type of data set: functional, organism-based. The following applies: dose 5-20 mg/kg.
Data set [8] deals with 4T1. Kind of data set: Antitumor activity against mouse 4T1 cells implanted in BALB/c mouse assessed as decrease in lung Ly-6G expression level at 5 to 20 mg/kg,iv administrated once per week for 4 weeks by immunohistochemistry analysis. It counts as functional, organism-based. Particulars: dose 5-20 mg/kg.
Data set [9] deals with 4T1. The data set is described as follows: Antitumor activity against mouse 4T1 cells implanted in BALB/c mouse assessed as decrease in lung TSP-1 expression level at 5 to 20 mg/kg,iv administrated once per week for 4 weeks by immunohistochemistry analysis. Type of data set: functional, organism-based. The following applies: dose 5-20 mg/kg.

Structures are written as SMILES. Activity calls are given as the source filed them. No cut-off for these calls is given here.

In the case of `COc1cccc2c1C(=O)c1c(O)c3c(c(O)c1C2=O)C[C@@](O)(C(=O)CO)C[C@@H]3O[C@H]1C[C@H](N)[C@H](O)[C@H](C)O1` [DOXORUBICIN], the result in data set [1] and in [2] was Active. Further, the Activity entry in data set [3], in data set [4] and in data set [5] was “Toxic” each time.

Turning to `CC(=O)O[C@@]12CO[C@@H]1C[C@H](O)[C@@]1(C)C(=O)[C@H](O)C3=C(C)[C@@H](OC(=O)[C@H](OC(=O)CCC(=O)NCCCC[C@H](NC(=O)CC[C@@H](NC(=O)[C@H](C)NC(=O)/C=C/c4ccc(F)cc4Cl)C(N)=O)C(N)=O)[C@@H](NC(=O)OC(C)(C)C)c4ccccc4)C[C@@](O)([C@@H](OC(=O)c4ccccc4)[C@H]21)C3(C)C`, the Activity entry in data set [6] and in data set [7] was “Dose-Dependent Effect” throughout. Besides, the result in data set [8] and in [9] was Active.
